Screens (PubChem BioAssay)
TAAR1 agonist: agonists of human TAAR1; Q96RJ0; CHO RD-HGA16 TAAR1, Fluo-8 calcium fluorescence; vehicle wells 0%, saturating PEA agonist 100%; activation, % at 3 µM; actives 0.99% (n = 360,000);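 active = activation above the mean activation of all test compounds in the run plus 3 SD, cut at about 38% in these data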
Target sequence (Q96RJ0 whole entry, looked up): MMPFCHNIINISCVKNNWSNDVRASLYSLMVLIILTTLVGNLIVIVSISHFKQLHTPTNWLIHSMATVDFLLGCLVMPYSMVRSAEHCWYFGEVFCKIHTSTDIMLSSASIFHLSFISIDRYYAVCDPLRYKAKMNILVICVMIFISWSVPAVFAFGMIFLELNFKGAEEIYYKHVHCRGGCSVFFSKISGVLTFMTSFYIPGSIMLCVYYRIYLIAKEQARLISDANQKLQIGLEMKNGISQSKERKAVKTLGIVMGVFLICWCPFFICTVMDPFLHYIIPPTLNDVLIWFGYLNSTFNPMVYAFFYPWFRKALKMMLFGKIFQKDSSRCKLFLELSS
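System: CHO RD-HGA16 cells carrying human TAAR1 plus Gα16; Incubation: 17-24 h seeding, 75 min 37 °C dye, 30 min RT; Measured by: Fluo-8 fluorescence, 5 s baseline then 140 s kinetic read; Control set: DMSO and PEA EC100; Replication: single well for each compound.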
OX1R antag-1: human HCRTR1 antagonism. actives 0.43% (n = 330,000). inhibition, % at 5 µM. AID 434989. CHO/OX1R cells, Fluo-8 calcium fluorescence, orexin A. O43613;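 active = inhibition above its plate's threshold, mean inhibition of all tested compounds on the plate plus 3 SD, cut at about 37% in these data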;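 also: 0% = orexin A challenge wells and 100% = SB-334867-A antagonist wells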
GPR7 antag: blocks human GPR7 receptor signaling | GPR7-expressing cells, fluorescence antagonist assay | inhibition, % at 4.4 µM | P48145 | actives 1.1% (n = 290,000); in the data active = inhibition above about 16%, passing the limit was not always enough;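 also: cells stimulated with the agonist NPW; 0% = agonist with vehicle and 100% = vehicle without agonist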
Target sequence (P48145 whole entry, looked up): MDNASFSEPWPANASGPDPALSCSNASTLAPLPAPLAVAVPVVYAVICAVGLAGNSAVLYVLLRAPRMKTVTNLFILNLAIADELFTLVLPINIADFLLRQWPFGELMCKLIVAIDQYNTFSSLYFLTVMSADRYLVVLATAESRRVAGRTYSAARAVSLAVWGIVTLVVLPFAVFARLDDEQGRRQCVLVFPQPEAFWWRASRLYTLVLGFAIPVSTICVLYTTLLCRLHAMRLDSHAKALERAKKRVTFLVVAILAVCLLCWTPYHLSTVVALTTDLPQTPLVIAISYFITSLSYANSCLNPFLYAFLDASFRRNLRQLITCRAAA
CHO parental Ca: counter-screen for OX1R antagonists: effect in parental CHO cells | actives 0.63% (n = 330,000) | parental CHO-K1, ATP-induced calcium, Fluo-8 fluorescence | inhibition, % at 5.6 µM | AID 463079;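 active = inhibition above that plate's mean sample inhibition plus 3 SD, cut at about 26% in these data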;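 also: 0% = ATP-challenged DMSO wells and 100% = DMSO wells without ATP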
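Assay system: parental CHO cells; Read-out basis: percent inhibition of ATP-evoked calcium rise, normalized to controls; Benchmarks: ATP and no-ATP DMSO wells; Compound dosing: single nominal dose of 5.6 µM per compound; Signal: Fluo-8 calcium dye fluorescence; Also added: ATP as calcium-mobilizing challenge; Repeats: singlicate.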
TAAR1 antag: human TAAR1 antagonism; CHO RD-HGA16 TAAR1, Fluo-8 calcium fluorescence, antagonist; AID 624466; actives 1.5% (n = 360,000); Q96RJ0; inhibition, % at 3 µM;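 active = inhibition above a per-plate cutoff, the mean inhibition of test compounds on that plate plus 3 SD, cut at about 49% in these data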;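 also: 0% = DMSO plus EC80 beta-PEA response and 100% = DMSO alone without agonist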
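System: RD-HGA16 CHO cells with stable hTAAR1 and Gα16 | Probe or stimulus: EC80 β-phenethylamine stimulus | Dosing: 3 µM, single point | Times: Dye loading 75 min at 37 °C, then 30 min room temperature | Measured by: Fluo-8 calcium-sensitive fluorescence | Read-out basis: % inhibition of agonist calcium response | Replicates: n of 1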
OX1R antag-2: blocks the human orexin 1 receptor. O43613. OX1R-expressing cells, FRET antagonist read-out. inhibition, % at 6.6 µM. actives 1.8% (n = 330,000). AID 485270; in the data active = inhibition mostly above about 38%, no sharp cut-off; inactive = mostly below about 40%;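 also: 0% = agonist challenge alone and 100% = reference antagonist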
Active calls of the source: *; . = no result given. A selection: hits, their analogues and other compounds. The true share with any hit is near 4.6%.

SMILES | TAAR1 agonist | OX1R antag-1 | GPR7 antag | CHO parental Ca | TAAR1 antag | OX1R antag-2
COc1cc(C(=O)NCc2nnc(SCC(=O)NCc3ccco3)o2)cc(OC)c1OC | 0 | -16 | -3 | -11 | -12 | 4
COC(=O)C1=C(C)N(Cc2ccccc2)C(=S)NC1c1ccc(Br)cc1 (stereo not given) | 1 | . | . | . | -4 | .
CC1CN(Cc2cc(=O)n3ccsc3n2)CC(C)O1 (stereo not given) | 40* | -7 | -7 | -18 | -11 | 8
COC(=O)c1cc2c(c3c4ccccc4n(S(=O)(=O)c4ccccc4)c13)C(=O)N(Cc1ccc(C(F)(F)F)cc1)C2 | 0 | . | . | . | -20 | .
COc1ccc(NS(=O)(=O)c2ccc(OCC(=O)N3CCOCC3)cc2)cc1 | 10 | -4 | -12 | 2 | -6 | 1
Cc1ccc(NC(=O)CN(C)CC(=O)Nc2ccccc2Oc2ccccc2)cc1 | -1 | -15 | 3 | -7 | -10 | 7
COc1cc(CN(C)CC2CCCN(CCc3cccc(C(F)(F)F)c3)C2)ccc1O (stereo not given) | -1 | -24 | -14 | -22 | 1 | 14
S=C(NCCCc1cnc[nH]1)NCCCN(Cc1ccc(Cl)cc1)c1ccc(Br)cn1 | 38* | . | . | . | 38 | .
CCOC(=O)CN1C(=O)[C@]2(OCCC=C[C@H]2C)c2c(Br)cccc21 | 6 | . | . | . | 29 | .
CCc1nc(C)cn1S(=O)(=O)c1ccc2c(c1)OCCO2 | 3 | . | . | . | 0 | .
NC(Cc1ccc(C(F)(F)F)cc1)c1csc(Nc2ccc(C(=O)c3ccccc3)cc2)n1 (stereo not given) | 36 | . | . | . | 27 | .
COc1ccc(-c2coc3cc(O)c(OC)cc3c2=O)cc1 | 0 | -16 | . | -4 | -6 | 4
CCCCNC(=S)N1CCN(c2ccc(C(C)=O)cc2)CC1 | 3 | -4 | 19* | 18 | 16 | 11
O=C(NCc1nnc(SCC(=O)N2CCCc3ccccc32)n1-c1ccccc1)c1cccc2ccccc12 | 10 | -12 | 1 | -25 | 50* | 13
Cc1cc(Br)cc(/C=N/NC(=O)c2ccc3c(c2)OCO3)c1O | 3 | -7 | 2 | -11 | 22 | 64*
CN(Cc1c(C(=O)N/N=C/c2cccc(F)c2)nnn1-c1nonc1N)C1CCCCC1 | 0 | -6 | -10 | -5 | 6 | 12
Fc1ccc(C2N(c3ccccc3)C(=S)N3CCCN23)cc1 (stereo not given) | 2 | -13 | -8 | -9 | -16 | 4
COc1ccc(N2CCN(C(=O)NC(=O)c3ccc(Cl)cc3)CC2)cc1 | 0 | -5 | -14 | -9 | -6 | 18
CCc1ccc(NC(=O)C2CCCN(S(=O)(=O)c3ccc4c(c3)CC(C)N4C(C)=O)C2)cc1 (stereo not given) | 2 | -30 | -6 | -13 | -13 | 15
CCNC(=O)C(=O)Nc1ccc2c(c1)N(S(=O)(=O)c1cccs1)CCC2 | 1 | -17 | . | -12 | -7 | 18
CCOC(=O)Nc1ccc2c(c1)N(C(=O)CN1CCN(C)CC1)c1ccccc1S2 | 16 | -17 | -1 | -16 | 4 | -2
Cc1ccc(C2c3c(n[nH]c3C(C)C)C(=O)N2c2ccccc2)cc1 (stereo not given) | 14 | . | . | . | -57 | .
CC1CN(C(=S)NC(=O)c2ccccc2)CC(C)O1 (stereo not given) | 9 | 3 | -9 | -2 | -11 | 7
Cn1cccc1/C=N/n1c(-c2ccc(C(C)(C)C)cc2)n[nH]c1=S | 26 | -8 | -23 | 2 | 52* | 7
CCN(CC(=O)Nc1c(F)cccc1F)C(=O)Cc1csc(-c2ccccc2)n1 | 10 | -10 | . | -30 | -6 | 63*
SMILES | TAAR1 agonist | OX1R antag-1 | GPR7 antag | CHO parental Ca | TAAR1 antag | OX1R antag-2
CCCCN(C1CCS(=O)(=O)C1)S(=O)(=O)c1ccc(OC)cc1 (stereo not given) | 0 | -20 | . | -10 | 1 | 9
CC(C)(C)[C@H]1COC(=O)[C@H](NC(=O)OCC2c3ccccc3-c3ccccc32)C/C=C\C[C@@H](CC(=O)N(CCO)Cc2ccccc2)C(=O)N1 | 19 | -28 | . | -13 | 51* | 1
O=[N+]([O-])c1cnccc1-n1nnc2ccccc21 | 0 | . | . | . | -7 | .
COc1ccc(-c2nn(-c3ccccc3)cc2C(=O)N(C)CC(=O)Nc2cccc(F)c2)cc1 | 2 | -9 | . | -7 | 20 | 6
Cc1ccc(OCC(=O)N2CCc3ccccc3C2)c(C)c1 | 42* | -9 | 5 | -12 | 3 | 5
O=C1N/C(=C/c2ccsc2)C(=O)N1c1ccccc1 | 44* | -4 | 1 | -2 | 17 | 11
O=C(COC(=O)c1ccc2ncsc2c1)Nc1ccc(OC(F)(F)F)cc1 | 2 | 37* | . | 25 | -3 | -5
O=[N+]([O-])c1cccc(-c2ccc(/C=N/n3c(-c4ccccc4)n[nH]c3=S)o2)c1 | 2 | -2 | 10 | -9 | -3 | 12
COc1ccc(-c2cc(C(=O)OCC(=O)N3CCOCC3)c3ccccc3n2)cc1 | 7 | 27 | . | -21 | -4 | 55*
O=C(COC(=O)C1CC2CCCC(C1)C2=O)NNC(=O)c1ccc([N+](=O)[O-])cc1 (stereo not given) | 0 | -15 | . | 0 | -16 | 69*
Cc1nc2nc(-c3cccs3)[nH]c2cc1Br | 3 | 0 | . | -5 | -28 | 43*
O=C(CSc1ccc2c(c1)OCCO2)N1CCN(c2ccccc2O)CC1 | 8 | . | . | . | 10 | .
CC(=O)N(c1ccccc1C)C1CCCC1 | 1 | -15 | -19 | -12 | -3 | 17
N#CCSc1ncnc2c1cnn2CCO | 3 | -7 | -13 | -1 | -2 | -1
O=C(O)CCc1ccc(-c2ccccc2)n1NC(=O)c1sc2ccccc2c1Cl | 3 | -15 | -1 | -3 | 1 | 41*
COc1ccc(Cc2n[nH]c(=S)n2NC(=O)Nc2ccc(Cl)c(Cl)c2)cc1 | 12 | 30 | 15 | 52* | -27 | 58*
O=C(Nc1cc(C(F)(F)F)ccc1N1CCOCC1)C1Cc2ccccc2CN1C(=O)c1ccco1 (stereo not given) | -2 | -19 | 40* | -18 | 7 | 17
Oc1ccc(Nc2nc3ccccc3nc2Nc2ccc(O)cc2)cc1 | . | 8 | 6 | 35* | . | 23
O=C(NNC(=S)NC(=O)c1ccccc1[N+](=O)[O-])c1ccccc1O | 5 | -16 | 2 | -19 | -11 | 25
COc1ccc(-c2oc3ncn(CCN4CCOCC4)c(=N)c3c2-c2ccc(OC)cc2)cc1 | 3 | -16 | 1 | -16 | 8 | 38*
COc1cc(/C=N/NC(=O)c2nnn(-c3nonc3N)c2C(C)C)ccc1OCc1ccc(F)cc1 | 1 | 35 | 7 | 49* | 7 | 8
CCCCOc1ccc(-c2nnn(CC(=O)Nc3ncc(CC(=O)OCC)s3)n2)cc1 | 42* | -15 | 7 | -10 | 21 | 23
Cc1c(NC(=O)/C(C#N)=C/c2ccc(-c3ccccc3Cl)o2)c(=O)n(-c2ccccc2)n1C | 1 | -1 | 2 | -35 | -3 | 75*
COc1ccc(CN(C)S(=O)(=O)c2nnc(NC(=O)c3cccc(F)c3)s2)cc1OC | 4 | -28 | 0 | -1 | 17 | 43*
